“Also recorded” adds a separate entry of the source. Ends that are not written are not given here.

Data set [1] concerns Vero cells. Briefly: MTT cytotoxicity assay. The format is cell-based, African green monkey. Particulars: 48 h incubation, 0 to 200 μg/mL. Put shortly: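 Vero cells were grown in MEM with 10% FBS at 37 ℃ and 5% CO2, seeded and cultured for 24 h. Medium was then replaced with fresh medium holding peptide at 0–200 μg/mL for 48 h at 37 ℃. MTT stock (5 mg/mL in PBS) was added for 4 h. Formazan was dissolved in DMSO for 10 min at room temperature and absorbance read at 570 nm.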
On the technique in general: Formazan colour is commonly taken as a measure of viable cells.

Data set [2] concerns Vero cells. Briefly: Cellular uptake and localization of FITC-labeled peptides. The data set is classed as cell-based, African green monkey. The conditions noted are these: N-terminus FITC-labeled peptide, 10 μg/mL, 24 h at 37 ℃; confocal microscopy and flow cytometry (average FITC intensity).
For a further data set, the system named is HSV-1 (F strain). The experiment in a line: Post-entry inhibition assay. The data set is classed as cell-based. Particulars: time of addition experiment, peptide added to cells at 5 μg/mL after HSV-1 infection.

On to LWHHIWHFVHHLI-NH2 [Eval418-FH5], for which the “CC50 (50% cytotoxicity concentration)” value in the data set on Vero cells [1] worked out at 106.68 µg/mL. In addition, the “cellular uptake in Vero cells” value in the data set on Vero cells [2] is “significant cellular uptake; also recorded: considerable cellular uptake”. For the same substance, the “inhibitory rate of plaque formation when added after HSV-1 infection” value with HSV-1 (F strain) was found to be 29.72%.

Values taken from publication PMC5743469 (Theranostics, 2018).
